In ChEMBL document CHEMBL3997841, “Continued optimization of the M5 NAM ML375: Discovery of VU6008667, an M5 NAM with high CNS penetration and a desired short half-life in rat for addiction studies” (Bioorg Med Chem Lett, 2017):
Values after ≈ are worked out from the molar mass of the structure shown.

Assays:
[1] = target: T1, Muscarinic acetylcholine receptor M5 (Homo sapiens, UniProt P08912); assay: Negative allosteric modulation of human M5 receptor expressed in CHO cells assessed as inhibition of acetyl choline-induced calcium mobilization preincubated for 150 secs followed by acetyl choline addition by Fluo-4-AM dye based fluorescence assay; format: functional, cell-based
T1 sequence (P08912 whole entry): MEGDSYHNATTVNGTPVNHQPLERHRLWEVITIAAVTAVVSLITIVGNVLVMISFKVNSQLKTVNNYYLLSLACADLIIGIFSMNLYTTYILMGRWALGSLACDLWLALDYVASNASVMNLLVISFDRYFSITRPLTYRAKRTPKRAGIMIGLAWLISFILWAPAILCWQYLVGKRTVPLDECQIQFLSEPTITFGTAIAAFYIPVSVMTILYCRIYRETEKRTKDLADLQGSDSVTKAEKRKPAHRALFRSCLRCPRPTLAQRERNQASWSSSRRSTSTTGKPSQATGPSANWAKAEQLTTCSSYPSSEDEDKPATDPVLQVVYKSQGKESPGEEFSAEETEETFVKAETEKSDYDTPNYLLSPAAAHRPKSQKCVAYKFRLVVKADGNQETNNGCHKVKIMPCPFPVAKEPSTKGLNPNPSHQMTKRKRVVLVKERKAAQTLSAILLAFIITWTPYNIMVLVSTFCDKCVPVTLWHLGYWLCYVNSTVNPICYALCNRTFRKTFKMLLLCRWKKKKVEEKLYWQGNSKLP
Summary of the method: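 Intracellular calcium mobilization in CHO cells stably transfected with human M5 receptor, run in the presence of an ACh EC80 concentration; values are means of at least three independent determinations, each performed in triplicate.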

[2] = (§1) Fraction unbound in human plasma at 5 uM after 4 hrs by LC-MS/MS based equilibrium dialysis method; format: ADME, cell-free
[3] = (§2) Fraction unbound in rat plasma at 5 uM after 4 hrs by LC-MS/MS based equilibrium dialysis method; format: ADME, cell-free
[4] = Clearance in rat plasma by LC/MS/MS analysis; format: ADME
[5] = Elimination half life in rat by LC-MS/MS analysis; format: ADME; conditions: in vivo, read-out: beta t1/2
[6] = target: T2, Muscarinic acetylcholine receptor M5 (Homo sapiens) (UniProt P08912); assay: Negative allosteric modulation of human M5 receptor expressed in CHO cells assessed as inhibition of acetyl choline-induced calcium mobilization at 10 uM preincubated for 150 secs followed by acetyl choline addition by Fluo-4-AM dye based fluorescence assay relative to acetyl choline; values are per cent of control
T2 sequence (whole entry): T1 sequence (P08912 whole entry)

[7] = Aqueous solubility of the compound; format: physicochemical; conditions: buffer
[8] = Selectivity ratio of IC50 for rat M5 receptor expressed in CHO cells to IC50 for human M5 receptor expressed in CHO cells; format: cell-based
[9] = target: T3, Muscarinic acetylcholine receptor M5 (Rattus norvegicus, UniProt P08911); assay: Negative allosteric modulation of rat M5 receptor expressed in CHO cells assessed as inhibition of acetyl choline-induced calcium mobilization preincubated for 150 secs followed by acetyl choline addition by Fluo-4-AM dye based fluorescence assay; format: functional, cell-based
T3 sequence (P08911 whole entry): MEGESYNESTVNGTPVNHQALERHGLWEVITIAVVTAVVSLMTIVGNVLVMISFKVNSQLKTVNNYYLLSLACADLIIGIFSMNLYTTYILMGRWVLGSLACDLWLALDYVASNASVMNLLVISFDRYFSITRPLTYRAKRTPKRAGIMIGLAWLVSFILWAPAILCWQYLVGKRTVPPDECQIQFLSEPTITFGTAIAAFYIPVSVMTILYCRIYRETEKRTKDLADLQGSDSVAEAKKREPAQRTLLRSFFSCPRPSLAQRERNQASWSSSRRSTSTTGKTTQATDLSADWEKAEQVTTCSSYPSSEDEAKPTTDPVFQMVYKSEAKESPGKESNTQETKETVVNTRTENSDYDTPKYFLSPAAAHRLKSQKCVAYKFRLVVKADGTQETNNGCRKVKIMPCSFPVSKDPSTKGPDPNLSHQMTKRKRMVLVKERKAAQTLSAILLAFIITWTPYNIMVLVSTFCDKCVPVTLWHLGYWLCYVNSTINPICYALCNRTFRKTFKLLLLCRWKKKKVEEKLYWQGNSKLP
Summary of the method: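 Calcium mobilization assay in CHO cells stably transfected with rat M5 receptor; data are means of at least three independent determinations done in triplicate.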

Plasma [10] = assay: as §1; format: ADME, cell-free; conditions: 4 h, 5 µM
Plasma [11] = assay: as §2; format: ADME, cell-free; conditions: 4 h, 5 µM
Brain = assay: Fraction unbound in rat brain at 1 uM after 4 hrs by LC-MS/MS based equilibrium dialysis method; format: ADME, tissue-based
[12] = Volume of distribution at steady state in rat at 1 mg/kg, iv or 3 mg/kg, po by LC-MS/MS analysis; format: ADME, organism-based; conditions: in vivo, read-out: Vdss
[13] = Clearance in rat at 1 mg/kg, iv or 3 mg/kg, po by LC-MS/MS analysis; format: ADME, organism-based; conditions: in vivo
Rattus norvegicus = assay: Oral bioavailability in rat at 3 mg/kg by LC-MS/MS analysis; format: ADME, organism-based; conditions: in vivo
[14] = target: T4, Muscarinic acetylcholine receptor M5 (Rattus norvegicus) (UniProt P08911); assay: Negative allosteric modulation of rat M5 receptor expressed in CHO cells assessed as inhibition of acetyl choline-induced calcium mobilization at 10 uM preincubated for 150 secs followed by acetyl choline addition by Fluo-4-AM dye based fluorescence assay relative to acetyl choline; values are per cent of control
T4 sequence (whole entry): T3 sequence (P08911 whole entry)

SMILES | IC50 ([1]; read-out: IC50) | IC50 ([1]; read-out: pIC50 (converted)) | fraction unbound at 4 h, 5 µM [2] | fraction unbound at 4 h, 5 µM [3] | clearance [4] | half-life [5] | residual activity [6] | solubility [7] | Ratio IC50 [8] | IC50 [9] | Fu (Plasma [10]) | Fu (Plasma [11]) | Fu (Brain) | Vd [12] | clearance [13] | F (Rattus norvegicus) | residual activity [14]
O=C(c1ccc(F)c(F)c1)N1CCN2C(=O)c3ccccc3[C@@]12c1ccc(N2CCc3ccccc3C2)cc1 | 8.21 µM | 7.76 µM | < 0.01 | < 0.01 | > 70 mL/min/kg | < 30 min | 20.1% |  |  |  |  |  |  |  |  |  | 
O=C(c1ccc(F)c(F)c1)N1CCN2C(=O)c3ccccc3[C@@]12c1ccc(N2CCC(C(F)(F)F)CC2)cc1 | 3.42 µM |  | < 0.01 | < 0.01 | > 70 mL/min/kg | < 30 min | 3.2% |  |  |  |  |  |  |  |  |  | 
O=C(c1ccc(F)c(F)c1)N1CCN2C(=O)c3ccccc3[C@@]12c1ccc(N2CCC[C@H]2c2cccnc2)cc1 | 3.5 µM |  | < 0.01 | < 0.01 | > 70 mL/min/kg | < 30 min | 6% |  |  |  |  |  |  |  |  |  | 
O=C(c1ccc(F)c(F)c1)N1CCN2C(=O)c3ccccc3[C@@]12c1ccc(N2CCC(F)(F)CC2)cc1 | 1.82 µM |  | < 0.01 | < 0.01 | > 70 mL/min/kg | < 30 min | 3.1% | 10000 µg/mL (≈ 19.6 mM) | 2 |  |  |  |  |  |  |  | 
O=C(c1ccc(F)c(F)c1)N1CCN2C(=O)c3ccccc3[C@@]12c1ccc(Cl)cc1 |  |  |  |  |  |  | 2.3% | < 10 µg/mL |  |  |  |  |  |  |  |  | 
N#CC1CCCN(c2ccc([C@@]34c5ccccc5C(=O)N3CCN4C(=O)c3ccc(F)c(F)c3)cc2)C1 (some centres not stated) |  |  | < 0.01 | < 0.01 | > 70 mL/min/kg | < 30 min | 26.3% |  |  |  |  |  |  |  |  |  | 
CCOC(=O)N1CCN(c2ccc([C@@]34c5ccccc5C(=O)N3CCN4C(=O)c3ccc(F)c(F)c3)cc2)CC1 |  |  | < 0.01 | < 0.01 | > 70 mL/min/kg | < 30 min | 7.5% |  |  |  |  |  |  |  |  |  | 
O=C(c1ccc(F)c(F)c1)N1CCN2C(=O)c3ccccc3[C@@]12c1ccc(N2CCCC(F)(F)C2)cc1 | 1.46 µM |  | < 0.01 | < 0.01 | > 70 mL/min/kg | < 30 min | 3.1% | 10000 µg/mL (≈ 19.6 mM) | 2 |  |  |  |  |  |  |  | 
O=C(c1ccc(F)c(F)c1)N1CCN2C(=O)c3ccccc3[C@@]12c1ccc(N2CCC(F)CC2)cc1 | 4.28 µM |  | < 0.01 | < 0.01 | > 70 mL/min/kg | < 30 min | 13.6% |  |  |  |  |  |  |  |  |  | 
O=C(c1ccc(F)c(F)c1)N1CCN2C(=O)c3ccccc3[C@@]12c1ccc(NC2CCC2)cc1 | 6.92 µM | 6.76 µM | < 0.01 | < 0.01 | > 70 mL/min/kg | < 30 min | 25.5% |  |  |  |  |  |  |  |  |  | 
O=C(c1ccc(F)c(F)c1)N1CCN2C(=O)c3ccccc3[C@@]12c1ccc(N2CC[C@@H](F)C2)cc1 | 3.09 µM | 3.02 µM | < 0.01 | < 0.01 | > 70 mL/min/kg | < 30 min | 3.3% |  |  |  |  |  |  |  |  |  | 
O=C(c1ccc(F)c(F)c1)N1CCN2C(=O)c3ccccc3[C@@]12c1ccc(N2CCCC(F)C2)cc1 (some centres not stated) | 6.36 µM |  | < 0.01 | < 0.01 | > 70 mL/min/kg | < 30 min | 6.9% |  |  |  |  |  |  |  |  |  | 
Cc1cc([C@@]23c4ccccc4C(=O)N2CCN3C(=O)c2ccc(F)c(F)c2)ccc1Cl |  |  |  |  |  |  |  |  |  | 1.6 µM | 0.006 | 0.014 | 0.003 | 7.4 L/kg | 82 mL/min/kg | 17% | 2.6%
CC1Cc2ccccc2N1c1ccc([C@@]23c4ccccc4C(=O)N2CCN3C(=O)c2ccc(F)c(F)c2)cc1 (some centres not stated) | 4.55 µM | 4.47 µM | < 0.01 | < 0.01 | > 70 mL/min/kg | < 30 min | 27% |  |  |  |  |  |  |  |  |  | 
O=C(c1ccc(F)c(F)c1)N1CCN2C(=O)c3ccccc3[C@@]12c1ccc(N2CCCCC2C(F)(F)F)cc1 (some centres not stated) | 5.7 µM |  | < 0.01 | < 0.01 | > 70 mL/min/kg | < 30 min | 2.6% |  |  |  |  |  |  |  |  |  | 
O=C(c1ccc(F)c(F)c1)N1CCN2C(=O)c3ccccc3[C@@]12c1ccc(N2CCCCC2)cc1 | 6.04 µM |  | < 0.01 | < 0.01 | > 70 mL/min/kg | < 30 min | 10.5% |  |  |  |  |  |  |  |  |  | 
CC1CCCN(c2ccc([C@@]34c5ccccc5C(=O)N3CCN4C(=O)c3ccc(F)c(F)c3)cc2)C1 (some centres not stated) |  |  | < 0.01 | < 0.01 | > 70 mL/min/kg | < 30 min | 3.6% |  |  |  |  |  |  |  |  |  | 
O=C(c1ccc(F)c(F)c1)N1CCN2C(=O)c3ccccc3[C@@]12c1ccc(N2CC3(C2)CC(F)(F)C3)cc1 | > 10 µM |  | < 0.01 | < 0.01 | > 70 mL/min/kg | < 30 min | 26.2% |  |  |  |  |  |  |  |  |  | 
CN(c1ccc([C@@]23c4ccccc4C(=O)N2CCN3C(=O)c2ccc(F)c(F)c2)cc1)C1CCC1 |  |  | < 0.01 | < 0.01 | > 70 mL/min/kg | < 30 min | 2.6% | 10000 µg/mL (≈ 21.1 mM) |  |  |  |  |  |  |  |  | 
